From ChEMBL document CHEMBL1153616, “Synthesis and antiviral activity of new pyrazole and thiazole derivatives” (Eur J Med Chem, 2009)
Converted amounts (≈) assume the structure as drawn.

What was measured:
Human alphaherpesvirus 2 = assay: Antiviral activity against HSV2 G infected in human HEL cells assessed as inhibition of virus-induced cytopathicity after 3 days; type: functional, organism-based; conditions: Human alphaherpesvirus 2, strain G, 72 h
Method in brief: (§1)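 Confluent cell monolayers infected with 100 CCID50 virus; after 2 h adsorption at 37 °C, virus removed and serial compound dilutions added (DMSO stocks 10 mg/ml). Incubated 37 °C for 3 days until complete CPE in untreated virus control. EC50 = concentration protecting 50% of infected cells from viral cytopathogenicity; ">" marks highest concentration tested.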

Human respirovirus 3 = assay: Antiviral activity against Parainfluenza virus type 3 infected in african green monkey Vero cells assessed as inhibition of virus-induced cytopathicity after 3 days; type: functional, organism-based; conditions: Human respirovirus 3, Vero, 72 h; method in brief: as §1
[1] = system: Vesicular stomatitis virus; assay: Antiviral activity against Vesicular stomatitis virus infected in human HeLa cells assessed as inhibition of virus-induced cytopathicity after 3 days; type: functional, organism-based; conditions: 72 h
Human alphaherpesvirus 1 [2] = assay: Antiviral activity against thymidine kinase-deficient ACV-resistant HSV1 KOS infected in human HEL cells assessed as inhibition of virus-induced cytopathicity after 3 days; type: functional, organism-based; conditions: Human alphaherpesvirus 1, KOS, 72 h
[3] = Cytotoxicity against african green monkey Vero cells assessed as minimum cytotoxic concentration required to cause microscopically detectable alteration in normal cell morphology; type: cell-based; conditions: chlorocebus sabaeus
Method in brief: (§2)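 Run in parallel with antiviral assays on uninfected cell cultures; test compounds from 10 mg/ml DMSO stocks in serial dilution. Value is minimum cytotoxic concentration (MCC) producing microscopically detectable alteration of normal cell morphology.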

Coxsackievirus B4 [4] = assay: Antiviral activity against Coxsackievirus B4 infected in human HeLa cells assessed as inhibition of virus-induced cytopathicity after 3 days; type: functional, organism-based; conditions: Enterovirus B, 72 h
Method in brief: (§3)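 Confluent cell monolayers infected with 100 CCID50 virus; after 2 h adsorption at 37 °C, virus removed and serial compound dilutions added (DMSO stocks 10 mg/ml). Incubated 37 °C for 3 days until complete CPE in untreated virus control.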

Human alphaherpesvirus 1 [5] = assay: Antiviral activity against HSV1 KOS infected in human HEL cells assessed as inhibition of virus-induced cytopathicity after 3 days; type: functional, organism-based; conditions: Human alphaherpesvirus 1, KOS, 72 h
Sindbis virus = assay: Antiviral activity against Sindbis virus infected in african green monkey Vero cells assessed as inhibition of virus-induced cytopathicity after 3 days postinfection; type: functional, organism-based; conditions: 72 h; method in brief: as §1
Vaccinia virus = assay: Antiviral activity against Vaccinia virus infected in human HEL cells assessed as inhibition of virus-induced cytopathicity after 3 days; type: functional, organism-based; conditions: Orthopoxvirus vaccinia, 72 h
[6] = Cytotoxicity against human HeLa cells assessed as minimum cytotoxic concentration required to cause microscopically detectable alteration in normal cell morphology; type: cell-based; method in brief: as §2
Punta Toro virus = assay: Antiviral activity against Punta Toro virus infected in african green monkey Vero cells assessed as inhibition of virus-induced cytopathicity after 3 days; type: functional, organism-based; conditions: 72 h; method in brief: as §3
[7] = Cytotoxicity against HEL cells assessed as minimum cytotoxic concentration required to cause microscopically detectable alteration in normal cell morphology; type: cell-based; conditions: human; method in brief: as §2
Coxsackievirus B4 [8] = assay: Antiviral activity against Coxsackievirus B4 infected in african green monkey Vero cells assessed as inhibition of virus-induced cytopathicity after 3 days; type: functional, organism-based; conditions: Enterovirus B, 72 h; method in brief: as §1
[9] = system: Vesicular stomatitis virus; assay: Antiviral activity against Vesicular stomatitis virus infected in human HEL cells assessed as inhibition of virus-induced cytopathicity after 3 days; type: functional, organism-based; conditions: 72 h
[10] = system: Mammalian orthoreovirus 1; assay: Antiviral activity against Reovirus 1 infected in african green monkey Vero cells assessed as inhibition of virus-induced cytopathicity after 3 days; type: functional, organism-based; conditions: Mammalian orthoreovirus 1, Vero, 72 h; method in brief: as §1
[11] = system: Respiratory syncytial virus; assay: Antiviral activity against RSV infected in human HeLa cells assessed as inhibition of virus-induced cytopathicity after 3 days; type: functional, organism-based; conditions: 72 h; method in brief: as §1

| Structure (SMILES) | EC50 (Human alphaherpesvirus 2) | EC50 (Human respirovirus 3) | EC50 [1] | EC50 (Human alphaherpesvirus 1 [2]) | MCC [3] | EC50 (Coxsackievirus B4 [4]) | EC50 (Human alphaherpesvirus 1 [5]) | EC50 (Sindbis virus) | EC50 (Vaccinia virus) | MCC [6] | EC50 (Punta Toro virus) | MCC [7] | EC50 (Coxsackievirus B4 [8]) | EC50 [9] | EC50 [10] | EC50 [11] |
| --- | --- | --- | --- | --- | --- | --- | --- | --- | --- | --- | --- | --- | --- | --- | --- | --- |
| Cc1ccc(C2=NN(c3nc(-c4ccc(C)cc4)cs3)C(c3ccc(OCc4ccccc4)cc3)C2)cc1 (configuration not stated) | > 20 µg/mL | > 100 µg/mL | > 100 µg/mL | > 20 µg/mL | > 100 µg/mL | > 100 µg/mL | > 20 µg/mL | > 100 µg/mL | > 20 µg/mL | > 100 µg/mL | > 100 µg/mL | 100 µg/mL | > 100 µg/mL | > 20 µg/mL | > 100 µg/mL | > 100 µg/mL |
| O=c1[nH]c(=O)n([C@H]2C[C@H](O)[C@@H](CO)O2)cc1/C=C/Br [BRIVUDINE] | 126 µg/mL (≈ 378 µM) | – | – | > 250 µg/mL | – | – | 0.08 µg/mL (≈ 0.24 µM) | – | 10 µg/mL (≈ 30 µM) | – | – | > 250 µg/mL | – | > 250 µg/mL | – | – |
| Cc1ccc(C2=NN(c3nc(-c4ccc(Cl)cc4)cs3)C(c3ccc(OCc4ccccc4)cc3)C2)cc1 (configuration not stated) | > 20 µg/mL | > 20 µg/mL | > 20 µg/mL | > 20 µg/mL | 100 µg/mL | > 20 µg/mL | > 20 µg/mL | > 20 µg/mL | > 20 µg/mL | 100 µg/mL | > 20 µg/mL | 100 µg/mL | > 20 µg/mL | > 20 µg/mL | > 20 µg/mL | > 20 µg/mL |
| NC(=O)c1ncn([C@@H]2O[C@H](CO)[C@@H](O)[C@H]2O)n1 [RIBAVIRIN] | > 250 µg/mL | 45 µg/mL (≈ 184 µM) | 29 µg/mL (≈ 119 µM) | > 250 µg/mL | > 250 µg/mL | – | > 250 µg/mL | > 250 µg/mL | 146 µg/mL (≈ 598 µM) | > 250 µg/mL | – | > 250 µg/mL | > 250 µg/mL | > 250 µg/mL | > 250 µg/mL | 10 µg/mL (≈ 40.9 µM) |
| O=C1CSC(N2N=C(c3ccc(Br)cc3)CC2c2ccc(OCc3ccccc3)cc2)=N1 (configuration not stated) | > 20 µg/mL | > 20 µg/mL | > 100 µg/mL | > 20 µg/mL | 100 µg/mL | > 100 µg/mL | > 20 µg/mL | > 20 µg/mL | > 20 µg/mL | > 100 µg/mL | > 20 µg/mL | 100 µg/mL | > 20 µg/mL | > 20 µg/mL | > 20 µg/mL | > 100 µg/mL |
| Cc1ccc(-c2csc(N3N=C(c4ccccc4)CC3c3ccc(OCc4ccccc4)cc3)n2)cc1 (configuration not stated) | > 100 µg/mL | > 20 µg/mL | > 100 µg/mL | > 100 µg/mL | 100 µg/mL | > 100 µg/mL | > 100 µg/mL | > 20 µg/mL | > 100 µg/mL | > 100 µg/mL | > 20 µg/mL | > 100 µg/mL | > 20 µg/mL | > 100 µg/mL | > 20 µg/mL | > 100 µg/mL |
| Clc1ccc(-c2csc(N3N=C(c4ccc(Br)cc4)CC3c3ccc(OCc4ccccc4)cc3)n2)cc1 (configuration not stated) | > 100 µg/mL | > 100 µg/mL | > 100 µg/mL | > 100 µg/mL | > 100 µg/mL | > 100 µg/mL | > 100 µg/mL | > 100 µg/mL | > 100 µg/mL | > 100 µg/mL | > 100 µg/mL | > 100 µg/mL | > 100 µg/mL | > 100 µg/mL | > 100 µg/mL | > 100 µg/mL |
| Nc1ncnc2c1ncn2C[C@H](O)CO [(S)-DHPA] | – | > 250 µg/mL | > 250 µg/mL | – | > 250 µg/mL | > 250 µg/mL | – | > 250 µg/mL | – | > 250 µg/mL | > 250 µg/mL | – | > 250 µg/mL | – | > 250 µg/mL | > 250 µg/mL |
| Nc1nc2c(ncn2COC(CO)CO)c(=O)[nH]1 [GANCICLOVIR] | 0.08 µg/mL (≈ 0.313 µM) | – | – | 6 µg/mL (≈ 23.5 µM) | – | – | 0.08 µg/mL (≈ 0.313 µM) | – | > 100 µg/mL | – | – | > 100 µg/mL | – | > 100 µg/mL | – | – |
| Nc1ccn(C[C@@H](CO)OCP(=O)(O)O)c(=O)n1.O.O [CIDOFOVIR] | 5 µg/mL | – | – | 5 µg/mL | – | – | 3 µg/mL | – | 10 µg/mL | – | – | > 250 µg/mL | – | > 250 µg/mL | – | – |
